ChEMBL document CHEMBL1800056, “Discovery of 2-(6-{[(6-fluoroquinolin-2-yl)methyl]amino}bicyclo[3.1.0]hex-3-yl)-N-hydroxypyrimidine-5-carboxamide (CHR-3996), a class I selective orally active histone deacetylase inhibitor” (J Med Chem, 2010)
≈ marks a conversion by molar mass, not a printed value. Each block holds one molecule with its values, some of them ahead of it. Calls of active or inactive are those of the source. The rule behind the calls is not given here.

What was measured:
[1] = system: Rattus norvegicus; assay: AUC (0 to t) in rat at 10 mg/kg, po; type: ADME, organism-based, Plasma; design: dose 10 mg/kg, route oral; conditions: in vivo
Procedure, shortened: (§1)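 Rat single dose, iv 1 mg/kg or po 10 mg/kg, both in 1% DMSO-HPβC (11.25% w/v). AUC0-t in ng h/mL, clearance in (mL/min)/kg, t1/2 in h, F in %.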

[2] = system: U-937; assay: Ratio of GI50 for SAHA to compound for human U937 cells after 72 hrs by WST-1 assay; type: functional
Procedure, shortened: (§2)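 Cells seeded at (1-5) × 10³/well in serum-containing medium and grown 24 h at 37 °C, 5% CO₂. They were then exposed for 72 h to HDAC inhibitor (0.6-10000 nM), with SAHA run alongside in the same panel. WST-1 was added for the final 4 h and read at 450 nm (650 nm reference). GI50 taken as 50% inhibition of the vehicle response, n = 6.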

[3] = target: Histone deacetylase 3 (Homo sapiens, UniProt O15379); assay: Inhibition of human recombinant HDAC3 using fluor de Lys as substrate by fluorometric analysis
[4] = system: MIA PaCa-2; assay: Ratio of GI50 for SAHA to compound for human MIAPaCa2 cells after 72 hrs by WST-1 assay; type: functional; procedure, shortened: as §2
[5] = system: COR-L23; assay: Antiproliferative activity against doxorubicin-resistant human COR-L23 cells after 72 hrs by WST-1 assay; type: functional; conditions: Homo sapiens, COR-L23, 72 h
Procedure, shortened: (§3)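 Cells seeded at (1-5) × 10³/well in serum-containing medium for 24 h at 37 °C, 5% CO₂. Inhibitor added at 0.6-10000 nM for 72 h, with WST-1 pulse over the final 4 h. Formazan read at 450 nm (reference 650 nm). Expressed as % inhibition of vehicle response; GI50 is the concentration inhibiting 50% of vehicle response; n = 6 replicates.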

[6] = Aqueous solubility of the compound in PBS at pH 5.5; type: physicochemical
[7] = Half life in rat at 10 mg/kg, po; type: ADME, organism-based; design: dose 10 mg/kg, route oral; conditions: in vivo; procedure, shortened: as §1
[8] = Ratio of GI50 for SAHA to compound for human […] cells after 72 hrs by WST-1 assay; type: functional; procedure, shortened: as §2
[9] = Clearance in rat at 1 mg/kg, iv; type: ADME, organism-based; design: dose 1 mg/kg, route intravenous; conditions: in vivo; procedure, shortened: as §1
[10] = system: A549; assay: Ratio of GI50 for SAHA to compound for human A549 cells after 72 hrs by WST-1 assay; type: functional; procedure, shortened: as §2
[11] = AUC (0 to t) in dog at 10 mg/kg, po; type: ADME, organism-based, Canis lupus familiaris; design: dose 10 mg/kg, route oral; conditions: plasma
Procedure, shortened: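 Dog single dose: iv 1 mg/kg in 5% DMSO-HPβC (11.25% w/v); po 10 mg/kg in 5% DMSO-saline. AUC0-t in ng h/mL, clearance in (mL/min)/kg, t1/2 in h, F in %.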

[12] = Antiproliferative activity against human […] cells after 72 hrs by WST-1 assay; type: functional; conditions: Homo sapiens, MCR5-SV2, 72 h; procedure, shortened: as §3
[13] = system: COR-L23; assay: Ratio of GI50 for SAHA to compound for human COR-L23 cells after 72 hrs by WST-1 assay; type: functional; procedure, shortened: as §2
[14] = target: Histone deacetylase 5 (Homo sapiens, UniProt Q9UQL6); assay: Inhibition of human recombinant HDAC5 using fluor de Lys as substrate by fluorometric analysis
[15] = system: LoVo; assay: Antitumor activity against human LoVo cells xenografted in nude BALB/c mouse assessed as reduction in tumor volume at 25 mg/kg, po administered QD for 19 days; type: functional, organism-based; design: dose 25 mg/kg
Procedure, shortened: (§4)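 LoVo colorectal xenograft grown subcutaneously in female BALB/c nude mice, run at EpiStem. Compound given orally daily at 25 or 50 mg/kg; tumor volume followed.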

[16] = Aqueous solubility of the compound in PBS at pH 7.4; type: physicochemical
[17] = system: A2780; assay: Ratio of GI50 for SAHA to compound for human A2780 cells after 72 hrs by WST-1 assay; type: functional; procedure, shortened: as §2
[18] = system: HCT-116; assay: Ratio of GI50 for SAHA to compound for human HCT116 cells after 72 hrs by WST-1 assay; type: functional; procedure, shortened: as §2
[19] = system: LoVo; assay: Antitumor activity against human LoVo cells xenografted in nude BALB/c mouse assessed as reduction in tumor volume at 50 mg/kg, po administered QD for 19 days; type: functional, organism-based; design: dose 50 mg/kg; procedure, shortened: as §4
[20] = system: HCT-116; assay: Antitumor activity against human HCT116 cells xenografted in BALB/c mouse assessed as suppression of tumor growth at 50 mg/kg, po administered QD for 14 days; type: functional, organism-based; design: dose 50 mg/kg
Procedure, shortened: (§5)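 HCT116 xenografts in female nude BALB/c mice, run at EpiStem. Oral daily dosing for 14 days in 5% DMSO-saline at 50 or 75 mg/kg. Tumor volume measured relative to start; drug concentrations in tumor and plasma measured.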

[21] = system: HuT78; assay: Ratio of GI50 for SAHA to compound for human HUT78 cells after 72 hrs by WST-1 assay; type: functional; procedure, shortened: as §2
[22] = system: HepG2; assay: Ratio of GI50 for SAHA to compound for human HepG2 cells after 72 hrs by WST-1 assay; type: functional; procedure, shortened: as §2
[23] = system: Rattus norvegicus; assay: AUC (0 to t) in rat at 1 mg/kg, iv; type: ADME, organism-based, Plasma; design: dose 1 mg/kg, route intravenous; conditions: in vivo; procedure, shortened: as §1
[24] = system: Rattus norvegicus; assay: Oral bioavailability in rat at 10 mg/kg; type: ADME, organism-based; conditions: in vivo; procedure, shortened: as §1
[25] = system: LoVo; assay: Ratio of GI50 for SAHA to compound for human LoVo cells after 72 hrs by WST-1 assay; type: functional; procedure, shortened: as §2
[26] = system: COR-L23; assay: Ratio of GI50 for SAHA to compound for doxorubicin-resistant human COR-L23 cells after 72 hrs by WST-1 assay; type: functional; procedure, shortened: as §2
[27] = system: PC-3; assay: Ratio of GI50 for SAHA to compound for human PC3 cells after 72 hrs by WST-1 assay; type: functional; procedure, shortened: as §2
[28] = system: DU-145; assay: Ratio of GI50 for SAHA to compound for human DU145 cells after 72 hrs by WST-1 assay; type: functional; procedure, shortened: as §2
[29] = Drug level in tumor of BALB/c mouse at 75 mg/kg, po administered daily for 14 days; type: ADME, organism-based, Neoplasm; design: dose 75 mg/kg, route oral; conditions: read-out: Drug uptake; procedure, shortened: as §5
[30] = system: Mus musculus; assay: In-vivo inhibition of HDAC1 in human HCT116 cells xenografted CrTac:NCr-Fox1 nude mouse assessed as histone acetylation at 50 mg/kg, po administered daily for 16 days measured after hrs by Western blot analysis relative to control; type: functional, organism-based; design: dose 50 mg/kg; conditions: HCT-116
Procedure, shortened: (§6)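 Female CrTac:NCr-Fox1(nu) mice, 6-8 weeks old, bearing bilateral sc HCT116 tumors (2 million cells). Daily oral 50 mg/kg in 10% DMSO-saline from day 6 (tumors ~5 mm) to day 16; vehicle controls. Tumor lysates taken 0.5, 1.0 and 4 h after the last dose. Western blot for acetylated histone H3 or α-tubulin, normalized to GAPDH.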

[31] = system: Mus musculus; assay: Toxicity in human HCT116 cells xenografted CrTac:NCr-Fox1 nude mouse at 50 mg/kg, po administered daily for 16 days; type: organism-based, HCT-116; design: dose 50 mg/kg, route oral; conditions: in vivo, 384 h
Procedure, shortened: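 Female CrTac:NCr-Fox1(nu) athymic mice, 6-8 weeks old, given bilateral sc HCT116 implants (2 million cells). Oral dosing at 50 mg/kg in 10% DMSO-saline, once daily from day 6 (tumors ~5 mm mean diameter) until day 16. Controls received vehicle. Tumor size and body weight recorded three times weekly.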

[32] = system: Mus musculus; assay: In-vivo inhibition of HDAC6 in human HCT116 cells xenografted CrTac:NCr-Fox1 nude mouse assessed as alpha-tubulin acetylation at 50 mg/kg, po administered daily for 16 days by Western blot analysis relative to control; type: functional, organism-based; design: dose 50 mg/kg; conditions: HCT-116; procedure, shortened: as §6

Sequence of Histone deacetylase 5 (Q9UQL6 whole entry): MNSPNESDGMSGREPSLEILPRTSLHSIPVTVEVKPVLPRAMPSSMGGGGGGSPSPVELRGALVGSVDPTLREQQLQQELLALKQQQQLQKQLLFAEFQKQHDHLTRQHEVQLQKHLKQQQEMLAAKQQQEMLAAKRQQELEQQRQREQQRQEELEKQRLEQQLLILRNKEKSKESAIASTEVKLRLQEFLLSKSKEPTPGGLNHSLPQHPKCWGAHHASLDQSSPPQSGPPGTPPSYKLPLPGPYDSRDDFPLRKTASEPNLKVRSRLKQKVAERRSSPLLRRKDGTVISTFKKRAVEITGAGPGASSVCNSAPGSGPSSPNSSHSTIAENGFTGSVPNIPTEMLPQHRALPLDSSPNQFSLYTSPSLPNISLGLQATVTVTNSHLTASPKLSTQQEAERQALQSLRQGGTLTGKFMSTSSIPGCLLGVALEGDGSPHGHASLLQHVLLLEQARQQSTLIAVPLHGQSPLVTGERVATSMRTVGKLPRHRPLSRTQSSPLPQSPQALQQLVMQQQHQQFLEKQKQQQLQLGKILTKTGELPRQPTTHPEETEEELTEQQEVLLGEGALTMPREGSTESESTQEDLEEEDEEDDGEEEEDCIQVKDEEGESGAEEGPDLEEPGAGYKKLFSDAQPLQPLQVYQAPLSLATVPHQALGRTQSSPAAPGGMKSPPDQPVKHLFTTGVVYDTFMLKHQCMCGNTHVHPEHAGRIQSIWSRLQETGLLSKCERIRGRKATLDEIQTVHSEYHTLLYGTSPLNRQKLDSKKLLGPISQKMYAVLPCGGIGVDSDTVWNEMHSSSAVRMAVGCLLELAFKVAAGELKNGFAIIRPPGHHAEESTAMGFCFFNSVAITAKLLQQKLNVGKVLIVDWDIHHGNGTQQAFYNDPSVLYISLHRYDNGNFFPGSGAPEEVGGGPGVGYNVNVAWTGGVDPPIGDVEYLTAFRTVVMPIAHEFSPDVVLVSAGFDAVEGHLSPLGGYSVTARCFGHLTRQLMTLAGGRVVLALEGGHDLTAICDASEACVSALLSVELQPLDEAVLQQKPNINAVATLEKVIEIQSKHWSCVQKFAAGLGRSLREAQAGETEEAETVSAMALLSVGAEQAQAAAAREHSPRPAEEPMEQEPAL
Sequence of Histone deacetylase 3 (O15379 whole entry): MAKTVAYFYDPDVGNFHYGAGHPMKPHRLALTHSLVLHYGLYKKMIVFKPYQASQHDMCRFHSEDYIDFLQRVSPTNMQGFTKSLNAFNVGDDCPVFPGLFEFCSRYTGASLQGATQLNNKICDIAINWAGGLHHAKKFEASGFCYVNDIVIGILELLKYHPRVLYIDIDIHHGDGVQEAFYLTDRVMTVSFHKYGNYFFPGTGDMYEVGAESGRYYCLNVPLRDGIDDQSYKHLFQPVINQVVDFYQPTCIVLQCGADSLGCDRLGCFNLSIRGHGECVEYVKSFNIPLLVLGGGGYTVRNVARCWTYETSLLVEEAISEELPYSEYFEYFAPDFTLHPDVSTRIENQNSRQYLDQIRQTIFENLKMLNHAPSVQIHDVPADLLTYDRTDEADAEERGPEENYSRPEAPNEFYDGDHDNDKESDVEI

AUCt [1]: 102 ng·h/mL
IC50 [3]: 7 nM
solubility [6]: 3 µg/mL (≈ 7.61 µM)
half-life [7]: 5.2 h
clearance [9]: 134 mL/min/kg
AUC(0-t) [11]: 950 ng·h/mL
IC50 [14]: 200 nM
solubility [16]: 1 µg/mL (≈ 2.54 µM)
AUCt [23]: 124 ng·h/mL
F [24]: 27%
Structure (SMILES): O=C(NO)c1cnc(N2C[C@@H]3[C@H](C2)[C@H]3NCc2ccc3cc(F)ccc3n2)nc1 [NANATINOSTAT]
RatioGI50 [2]: 8.7
RatioGI50 [4]: 12.5
GI50 [5]: 560 nM
RatioGI50 [8]: 19
RatioGI50 [10]: 22.8
GI50 [12]: 110 nM
RatioGI50 [13]: 10.5
Activity [15]: Active
RatioGI50 [17]: 15
RatioGI50 [18]: 10.3
Activity [19]: Active
Activity [20]: Active
RatioGI50 [21]: 9.5
RatioGI50 [22]: 20
RatioGI50 [25]: 12.1
RatioGI50 [26]: 5
RatioGI50 [27]: 12.5
RatioGI50 [28]: 21.9

IC50 [3]: 10 nM
concentration at 336 h [29]: 28 ng/mL
AUC(0-t) [11]: 1480 ng·h/mL
IC50 [14]: 500 nM
Structure (SMILES): O=C(NO)c1cnc(N2C[C@@H]3[C@H](C2)[C@H]3NCc2ccc(Cl)cc2)nc1
GI50 [5]: 1100 nM
inhibition [30]: Active
Activity [31]: Non-toxic
inhibition [32]: inactive
